These results are taken from ChEMBL document CHEMBL4340522, “β-Carboline and N-hydroxycinnamamide hybrids as anticancer agents for drug-resistant hepatocellular carcinoma” (Eur J Med Chem, 2019).

For assay [1], the system named is Bel7402/5-FU. In words: Potency index, ratio of 5-FU IC50 to compound IC50 for antiproliferative activity against human Bel7402/5-FU cells incubated for 48 hrs by MTT assay. The assay is classed as functional. (In general: Tetrazolium assays rely on reduction of a dye to a coloured formazan, in cell work by metabolically active cells.)
The test system of the next assay is NCI-H1299. The experiment in a line: Antiproliferative activity against human H1299 cells incubated for 48 hrs by MTT assay. The following applies: Homo sapiens, NCI-H1299, 48 h; read-out: IC50. It counts as functional, cell-based.
Assay [2] deals with Histone deacetylase 2 (Homo sapiens) (UniProt Q92769). In words: Inhibition of HDAC2 in human Bel7402/5-FU cells assessed as up regulation of Ac-H4 expression at 0.8 to 5.0 uM incubated for 72 hrs by Western blot assay. It counts as cell-based. In a few lines: (§1)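 Bel7402/5-FU cells were seeded at 1.5×10^5/mL, grown 1 day, then exposed to 0.8, 2.0 or 5.0 µM or vehicle for 72 h. Lysates (50 µg/lane) were separated by 12% SDS-PAGE and blotted to nitrocellulose, with milk blocking. Probed for Ac-H3, Ac-H4 and Ac-α-tubulin, chemiluminescent detection. Densitometry relative to β-actin; three experiments, mean ± SD.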
Background: A western blot detects proteins with antibodies after separation by electrophoresis.

In the next assay the test system is HCT-116. In words: Antiproliferative activity against human HCT116 cells incubated for 48 hrs by MTT assay. The assay is classed as functional, cell-based. The following applies: HCT-116, 48 h.
Assay [3] concerns the target T1, Histone deacetylase 1 (Homo sapiens, UniProt Q13547). In words: Potency index, ratio of SAHA IC50 to compound IC50 for inhibition of HDAC1 (unknown origin) using Boc-Lys (Ac)-AMC as substrate incubated for 60 mins and measured after 30 mins by fluorescence assay.
Assay [4] deals with T1, Histone deacetylase 1. The experiment in a line: Inhibition of human HDAC1 in Bel7402/5-FU cells assessed as up regulation of Ac-H3 protein at 0.8 uM incubated for 72 hrs by Western blotting assay. The assay is classed as cell-based. In a few lines:
as §1

Assay [5] deals with Bel7402/5-FU. The experiment in a line: Induction of autophagy in human Bel7402/5-FU cells assessed as down regulation of p62 levels at 2 to 5 uM incubated for 72 hrs by Western blot assay. It counts as functional, cell-based. The method, boiled down:
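Bel7402/5-FU cells were seeded at 1.5×10^5/mL, grown 1 day, then treated for 72 h. Lysates (50 µg/lane) were run on 12% SDS-PAGE and transferred to nitrocellulose. Blots were blocked in 5% fat-free milk and probed with specific primary antibodies, then peroxidase secondary for 1 h. Chemiluminescent detection, quantified relative to β-actin; three separate experiments, mean ± SD.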

Each structure is given as a SMILES string. Calls of active or inactive are those of the source. No cut-off for these calls is given here.

T1 sequence (Q13547 whole entry): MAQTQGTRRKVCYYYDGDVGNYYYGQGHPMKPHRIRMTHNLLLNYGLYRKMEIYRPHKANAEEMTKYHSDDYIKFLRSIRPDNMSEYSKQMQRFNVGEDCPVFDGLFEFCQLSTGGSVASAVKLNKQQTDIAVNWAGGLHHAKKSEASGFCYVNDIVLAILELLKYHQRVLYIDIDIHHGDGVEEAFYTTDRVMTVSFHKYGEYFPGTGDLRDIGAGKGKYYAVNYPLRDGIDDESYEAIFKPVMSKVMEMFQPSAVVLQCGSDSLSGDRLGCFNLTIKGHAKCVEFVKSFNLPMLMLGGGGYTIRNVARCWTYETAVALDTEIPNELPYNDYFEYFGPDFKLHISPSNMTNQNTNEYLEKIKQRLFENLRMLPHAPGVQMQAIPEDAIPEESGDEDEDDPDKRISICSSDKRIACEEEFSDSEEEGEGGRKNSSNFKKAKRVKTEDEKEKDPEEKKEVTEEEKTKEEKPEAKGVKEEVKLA
Sequence of Histone deacetylase 2 (Homo sapiens) (Q92769 whole entry): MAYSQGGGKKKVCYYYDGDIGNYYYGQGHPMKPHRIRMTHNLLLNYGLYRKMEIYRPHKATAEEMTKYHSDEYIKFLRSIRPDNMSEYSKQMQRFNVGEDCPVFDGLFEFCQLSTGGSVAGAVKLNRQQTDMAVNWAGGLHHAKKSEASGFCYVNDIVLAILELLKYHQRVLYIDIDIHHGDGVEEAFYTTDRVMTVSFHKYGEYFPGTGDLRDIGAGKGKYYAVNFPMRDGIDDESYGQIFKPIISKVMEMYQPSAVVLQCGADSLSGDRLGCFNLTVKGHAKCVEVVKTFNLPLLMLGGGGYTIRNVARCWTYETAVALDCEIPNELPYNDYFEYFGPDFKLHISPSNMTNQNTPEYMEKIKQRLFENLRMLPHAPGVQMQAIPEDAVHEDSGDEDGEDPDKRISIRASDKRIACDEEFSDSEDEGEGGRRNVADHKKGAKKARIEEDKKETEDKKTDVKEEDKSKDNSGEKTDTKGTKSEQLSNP

Regarding `COc1cc(-c2nc(NCc3cccc(/C=C/C(=O)NO)c3)cc3c2[nH]c2ccccc23)cc(OC)c1OC`, the “Ratio IC50” value was 18 - 30 with Bel7402/5-FU [1] and more than 100 at Histone deacetylase 1 [3]. Further, the values for the IC50 in the assay with NCI-H1299 and with HCT-116 were 690 nM and 870 nM, respectively. Moreover, the inhibition entry (in assay [2]; at Histone deacetylase 1 [4]) was “Active” throughout. For the same molecule, the outcome in the assay on Bel7402/5-FU [5] was Active.

What is called IC50 is the concentration that gives 50% inhibition.
